Test [1] has as its target T1, Alpha adrenergic receptor 1A and 1B (Rattus norvegicus, UniProt P15823+P43140).
T1 sequence (P15823 whole entry): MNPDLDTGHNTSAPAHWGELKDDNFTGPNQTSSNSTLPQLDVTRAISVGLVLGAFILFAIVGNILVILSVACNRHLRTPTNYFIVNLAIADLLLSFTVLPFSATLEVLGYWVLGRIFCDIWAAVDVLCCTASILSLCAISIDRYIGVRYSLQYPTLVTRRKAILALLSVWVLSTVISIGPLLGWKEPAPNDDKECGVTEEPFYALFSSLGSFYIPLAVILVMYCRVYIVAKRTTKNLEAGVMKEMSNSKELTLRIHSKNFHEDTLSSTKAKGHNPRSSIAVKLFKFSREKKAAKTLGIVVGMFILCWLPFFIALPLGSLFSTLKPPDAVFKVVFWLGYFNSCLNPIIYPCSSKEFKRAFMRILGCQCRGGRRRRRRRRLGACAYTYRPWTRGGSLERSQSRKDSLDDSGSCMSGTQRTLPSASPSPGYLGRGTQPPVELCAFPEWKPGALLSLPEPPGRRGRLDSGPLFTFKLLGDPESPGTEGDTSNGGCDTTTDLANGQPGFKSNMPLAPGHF
T1 sequence (P43140 whole entry): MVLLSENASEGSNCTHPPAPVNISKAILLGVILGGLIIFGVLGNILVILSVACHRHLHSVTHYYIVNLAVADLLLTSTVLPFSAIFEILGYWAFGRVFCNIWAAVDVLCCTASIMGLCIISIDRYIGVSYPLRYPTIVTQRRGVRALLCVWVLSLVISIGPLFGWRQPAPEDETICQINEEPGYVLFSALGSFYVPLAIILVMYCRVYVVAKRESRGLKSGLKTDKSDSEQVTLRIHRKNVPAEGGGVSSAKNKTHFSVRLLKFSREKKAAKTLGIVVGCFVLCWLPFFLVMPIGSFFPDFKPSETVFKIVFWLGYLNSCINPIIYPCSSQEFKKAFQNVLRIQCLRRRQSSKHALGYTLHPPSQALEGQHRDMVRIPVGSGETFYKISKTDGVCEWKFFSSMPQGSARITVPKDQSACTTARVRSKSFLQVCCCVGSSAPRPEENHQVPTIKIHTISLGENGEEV
The test can be described thus: Binding affinity at Alpha-1 adrenergic receptor in rat brain homogenates by [3H]- prazosin displacement. Format: tissue-based.

The target of test [2] is T2, D(2) dopamine receptor (Homo sapiens, UniProt P14416). In words: Binding affinity at human Dopamine receptor D2 by [3H]- YM 09151 displacement; Not active. In a few lines: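 Competitive radioligand displacement on cloned human D2 receptor, with [3H]YM 09151 as the displaced ligand.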
T2 sequence (P14416 whole entry): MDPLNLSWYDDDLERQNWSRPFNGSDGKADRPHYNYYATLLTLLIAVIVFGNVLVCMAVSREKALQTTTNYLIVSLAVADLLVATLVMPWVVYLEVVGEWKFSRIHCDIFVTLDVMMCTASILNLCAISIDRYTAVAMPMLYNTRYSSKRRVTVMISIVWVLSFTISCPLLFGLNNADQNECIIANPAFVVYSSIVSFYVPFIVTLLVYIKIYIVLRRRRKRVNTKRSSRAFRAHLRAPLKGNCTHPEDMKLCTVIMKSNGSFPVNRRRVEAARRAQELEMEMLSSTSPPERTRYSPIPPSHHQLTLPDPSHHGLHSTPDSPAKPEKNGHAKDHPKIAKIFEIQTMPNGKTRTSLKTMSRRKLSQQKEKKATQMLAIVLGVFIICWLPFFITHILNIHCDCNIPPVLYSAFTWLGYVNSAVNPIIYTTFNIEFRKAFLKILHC
The target in test [3] is T3, D(4) dopamine receptor (Homo sapiens, UniProt P21917).
T3 sequence (P21917 whole entry): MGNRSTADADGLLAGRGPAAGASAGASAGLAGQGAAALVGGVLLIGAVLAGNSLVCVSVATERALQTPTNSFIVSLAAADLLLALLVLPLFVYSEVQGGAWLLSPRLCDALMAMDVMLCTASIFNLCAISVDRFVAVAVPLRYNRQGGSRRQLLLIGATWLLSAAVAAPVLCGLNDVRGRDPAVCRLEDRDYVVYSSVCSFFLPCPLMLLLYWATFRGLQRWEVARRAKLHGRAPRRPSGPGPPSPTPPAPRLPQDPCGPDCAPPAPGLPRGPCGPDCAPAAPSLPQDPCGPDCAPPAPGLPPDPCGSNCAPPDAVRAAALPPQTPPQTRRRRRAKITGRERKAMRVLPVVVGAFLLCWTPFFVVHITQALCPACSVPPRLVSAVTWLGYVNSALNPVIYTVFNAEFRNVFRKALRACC
The test can be described thus: Binding affinity at human Dopamine receptor D4 by [3H]- YM 09151 displacement; Not active.

In test [4] the target is T3, D(4) dopamine receptor. In words: Binding affinity at human Dopamine receptor D4 by [3H]- YM 09151 displacement.
Test [5] deals with T2, D(2) dopamine receptor.

Data on 28 compounds can be found in ChEMBL document CHEMBL1132730, “Design, synthesis, and discovery of 3-piperazinyl-3,4-dihydro-2(1H)-quinolinone derivatives: a novel series of mixed dopamine D2/D4 receptor antagonists” (Bioorg Med Chem Lett, 2000).

pKi: −log10 of the molar value.

As for `Clc1ccc(N2CCN(C[C@H]3C[C@@H]3c3ccccc3)CC2)c(Cl)c1`, in test [1], the Ki – broadly, a measure of affinity in units of concentration, obtained from inhibition or displacement – came out at 0.322 µM.

Turning to `CCOC(=O)C1(N2CCN(Cc3ccc(Cl)cc3)CC2)Cc2ccccc2NC1=O` (stereo unspecified), the Ki result on D(2) dopamine receptor [2] and on D(4) dopamine receptor [3] was “Not Active” in each case.

As for `CCN1C(=O)C(N2CCN(Cc3ccc(C)cc3)CC2)CCc2ccccc21` (stereo unspecified), the pKi (in general, the negative decadic logarithm of the Ki, by convention in mol/L) at D(4) dopamine receptor [4] was 5.53; at D(2) dopamine receptor [5] it was below 6.00. Besides, the inhibition constant (Ki) in test [1] is 0.815 µM.

Consider `Cc1ccc(CN2CCN(C3(C)C(=O)N(C)c4ccccc43)CC2)cc1` (stereo unspecified), for which the pKi on D(4) dopamine receptor [4] and on D(2) dopamine receptor [5] was below 6.00 each time. Besides, the Ki in test [1] was above 10 µM.

For `CN(C(=O)CN1CCN(Cc2ccc(Cl)cc2)CC1)c1ccccc1`, the results for the pKi at D(4) dopamine receptor [4] and at D(2) dopamine receptor [5] were 7.23 and below 6.00, respectively. Besides, in test [1], the Ki is above 10 µM.

In the case of `CCN1C(=O)C(CC)(N2CCN(Cc3ccc(Cl)cc3)CC2)c2ccccc21` (stereo unspecified), the pKi is 5.15 on D(4) dopamine receptor [4] and below 6.00 on D(2) dopamine receptor [5]. In addition, the Ki in test [1] was above 10 µM.

In the case of `CCN1C(=O)C(CC)(N2CCN(Cc3ccc(C)cc3)CC2)c2ccccc21` (stereo unspecified), the pKi at D(4) dopamine receptor [4] and at D(2) dopamine receptor [5] was below 6.00 each time. This compound yielded a Ki in test [1] above 10 µM.

Consider `Cc1ccc(CN2CCN(C3CCc4ccccc4N(C)C3=O)CC2)cc1` (stereo unspecified), for which the pKi on D(4) dopamine receptor [4] is 5.36; on D(2) dopamine receptor [5], below 6.00. The Ki in test [1] was 2.038 µM.

For the compound `CN1C(=O)C(N2CCN(Cc3ccc(Cl)cc3)CC2)Cc2ccccc21` (stereo unspecified), the pKi on D(4) dopamine receptor [4] was 8.40; at D(2) dopamine receptor [5], 6.88. The Ki in test [1] turned out to be 2.003 µM.

Turning to `O=C1Nc2ccccc2C1N1CCN(Cc2ccc(Cl)cc2)CC1` (stereo unspecified), the pKi at D(4) dopamine receptor [4] and at D(2) dopamine receptor [5] was below 6.00 each time. The same compound came in with a Ki in test [1] above 10 µM.

With `CCOC(=O)C(Cc1ccccc1[N+](=O)[O-])(C(=O)OCC)N1CCN(Cc2ccc(Cl)cc2)CC1`, the Ki entry at D(2) dopamine receptor [2] and at D(4) dopamine receptor [3] was “Not Active” each time.

For `CN1C(=O)C(N2CCN(Cc3ccc(Cl)cc3)CC2)CCc2ccccc21` (stereo unspecified), the pKi at D(4) dopamine receptor [4] was 5.61; on D(2) dopamine receptor [5], 5.13. In addition, the Ki in test [1] came out at 2.878 µM.

In the case of `CCOC(=O)C(C(=O)OCC)N1CCN(Cc2ccc(Cl)cc2)CC1`, the Ki result on D(2) dopamine receptor [2] and on D(4) dopamine receptor [3] was “Not Active” throughout.

Regarding `CCOC(=O)C(Cc1ccccc1N)(C(=O)OCC)N1CCN(Cc2ccc(Cl)cc2)CC1`, the Ki result at D(2) dopamine receptor [2] and on D(4) dopamine receptor [3] was “Not Active” in each case.

Take `Fc1ccc(OC[C@@H]2CC[C@H]3CN(c4ncc(F)cn4)CCN3C2)cc1`: the Ki result on D(2) dopamine receptor [2] and on D(4) dopamine receptor [3] was “Not Active” throughout.

For the compound `O=C1Nc2ccccc2CCC1I` (stereo unspecified), the Ki result at D(2) dopamine receptor [2] and on D(4) dopamine receptor [3] was “Not Active” in each case.

With `Cc1ccc(CN2CCN(C3CCc4ccccc4NC3=O)CC2)cc1` (stereo unspecified), the pKi at D(4) dopamine receptor [4] and on D(2) dopamine receptor [5] was below 6.00 in each case. This compound yielded a Ki in test [1] of 3.12 µM.

On to `O=C1Nc2ccccc2CCC1N1CCN(Cc2ccc(Cl)cc2)CC1` (stereo unspecified), for which the pKi at D(4) dopamine receptor [4] and on D(2) dopamine receptor [5] was below 6.00 each time. This compound also displayed a Ki in test [1] of 9.591 µM.

With `Clc1ccc(CN2CCNCC2)cc1`, the inhibitory constant (Ki) result on D(2) dopamine receptor [2] and on D(4) dopamine receptor [3] was “Not Active” in each case.

On to `O=C1Nc2ccccc2CC1N1CCN(Cc2ccc(Cl)cc2)CC1` (stereo unspecified), for which the pKi at D(4) dopamine receptor [4] is 7.00; at D(2) dopamine receptor [5], 5.86. Also, in test [1], the Ki was 2.003 µM.

As for `CCN1C(=O)C(N2CCN(Cc3ccc(Cl)cc3)CC2)CCc2ccccc21` (stereo unspecified), the pKi at D(4) dopamine receptor [4] is 5.82; at D(2) dopamine receptor [5], below 6.00. The compound further gave a Ki in test [1] of 2.678 µM.

Turning to `O=C1Nc2ccccc2C1Cl` (stereo unspecified), the Ki entry on D(2) dopamine receptor [2] and on D(4) dopamine receptor [3] was “Not Active” each time.

On to `CN1C(=O)C(C)(N2CCN(Cc3ccc(Cl)cc3)CC2)c2ccccc21` (stereo unspecified), for which the pKi on D(4) dopamine receptor [4] and on D(2) dopamine receptor [5] was below 6.00 each time. This compound came in with a Ki in test [1] above 10 µM.

Regarding `Cc1ccc(CN2CCN(C3C(=O)Nc4ccccc43)CC2)cc1` (stereo unspecified), the pKi at D(4) dopamine receptor [4] and at D(2) dopamine receptor [5] was below 6.00 throughout. Moreover, the Ki in test [1] was above 10 µM.

For `CCN1C(=O)C(N2CCN(Cc3ccc(Cl)cc3)CC2)Cc2ccccc21` (stereo unspecified), the pKi on D(4) dopamine receptor [4] was 8.40; at D(2) dopamine receptor [5] it was 7.68. This compound also came in with a Ki in test [1] of 1.265 µM.

With `Cc1cnc(N2CCN(Cc3c[nH]c(-c4ccccc4)n3)CC2)nc1`, the Ki entry at D(2) dopamine receptor [2] and on D(4) dopamine receptor [3] was “Not Active” in each case.

As for `Clc1ccc(N2CCN(Cc3c[nH]c4ncccc34)CC2)cc1` [L-745870], the Ki result on D(2) dopamine receptor [2] and on D(4) dopamine receptor [3] was “Not Active” each time.

For `NS(=O)(=O)c1ccc(N2CCN(CC[C@@H]3OCCc4ccccc43)CC2)cc1` [SONEPIPRAZOLE], the Ki entry on D(2) dopamine receptor [2] and at D(4) dopamine receptor [3] was “Not Active” in each case.
